Measured values from ChEMBL document CHEMBL5724801, “EUbOPEN Chemogenomics Library - Multiplex” (2024).
Values joined by “and” are separate entries in the source; they are usually repeats but may differ in a detail not shown here. Equal values may be shown once.

test system: U2OS; assay: Multiplex assay against U2OS; format: toxicity, cell-based; settings: human, 12 h, 1 µM, compound concentration 1 uM
In short: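 Live cells were stained at seeding with Hoechst33342, BioTracker Green Microtubule Cytoskeleton Dye, MitoTracker Red and Annexin V Alexa Fluor 680. Following compound addition, they were imaged on a CQ1 microscope at 37°C and 5% CO2 and gated by CellPathfinder machine learning into Hoechst high-intensity objects or normal cells, with normal cells split into healthy, pyknosed or fragmented nuclei and pyknosed cells into mitotic or apoptotic. Tubulin, mitochondrial-mass and membrane-permeability phenotypes are per cents of healthy-nucleus cells.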

SMILES | Population Apoptotic (%) | Population Fragmented Nuclei (%) | Population Healthy Nuclei (%) | Population Hoechst High Intensity Objects (%) | Population Membrane Permeable-Phenotype (%) | Population Mitochondria Different-Phenotype (%) | Population Mitotic Cells (%) | Population Normal (%) | Population Pyknosed Nuclei (%) | Population Tubulin-Different-Phenotype (%)
FC(F)(F)c1ccccc1-c1cc(C(F)(F)F)c2[nH]c(C3=NOC4(CCCCC4)C3)nc2c1 | 48.57% and 27.27% | 2.24% and 1.95% | 87.96% and 83.77% | 0% | 1.91% and 5.43% | 0.32% and 6.98% | 51.43% and 72.73% | 100% | 9.8% and 14.29% | 0.96% and 0%
CCOc1ccccc1C(=O)NCC1(N2CCN(CC)CC2)CCCCC1 | 45.83% and 31.82% | 1.72% and 5.19% | 91.38% and 78.52% | 0% | 1.26% and 8.49% | – | 54.17% and 68.18% | 100% | 6.9% and 16.3% | 0.63% and 0.94%
Clc1ccccc1C(c1ccccc1)(c1ccccc1)n1cccn1 | 52.94% and 50% | 0.85% and 6.19% | 94.3% and 76.11% | 0% | 0.91% and 5.81% | 0.6% and 8.14% | 47.06% and 50% | 100% | – | 1.51% and 2.33%
Cl.c1ccc2c(c1)CCC[C@H]2Nc1nc2ccccc2[nH]1 | 51.52% and 50% | 1.35% and 1.11% | 89.73% and 86.67% | 0% | 0.9% and 4.49% | 0% and 8.33% | 48.48% and 50% | 100% | 8.92% and 12.22% | 0.9% and 0.64%

same assay, conditions: human, 12 h, 1 µM, compound concentration 1 uM

SMILES | Total Cell Count
FC(F)(F)c1ccccc1-c1cc(C(F)(F)F)c2[nH]c(C3=NOC4(CCCCC4)C3)nc2c1 | 357 and 154
CCOc1ccccc1C(=O)NCC1(N2CCN(CC)CC2)CCCCC1 | 348 and 135
Cl.c1ccc2c(c1)CCC[C@H]2Nc1nc2ccccc2[nH]1 | 370 and 180

same assay, conditions: human, 12 h, 10 µM, compound concentration 10 uM

SMILES | Population Apoptotic (%) | Population Fragmented Nuclei (%) | Population Healthy Nuclei (%) | Population Hoechst High Intensity Objects (%) | Population Membrane Permeable-Phenotype (%) | Population Mitotic Cells (%) | Population Normal (%) | Population Pyknosed Nuclei (%) | Population Tubulin-Different-Phenotype (%) | Total Cell Count
FC(F)(F)c1ccccc1-c1cc(C(F)(F)F)c2[nH]c(C3=NOC4(CCCCC4)C3)nc2c1 | 51.92% and 25% | 1.81% and 6.56% | 82.53% and 69.4% | 0% | 18.61% and 23.62% | 48.08% and 75% | 100% | 15.66% and 24.04% | 21.17% and 11.81% | 332 and 183
CCOc1ccccc1C(=O)NCC1(N2CCN(CC)CC2)CCCCC1 | 35% and 23.68% | 1.81% and 4.03% | 80.05% and 70.47% | 0.23% and 0% | 16.15% and 31.43% | 65% and 76.32% | 99.77% and 100% | 18.14% and 25.5% | 49.86% and 44.76% | 442 and 149
Clc1ccccc1C(c1ccccc1)(c1ccccc1)n1cccn1 | 36% and 44% | 1.64% and 4.81% | 84.7% and 71.15% | 0% | 2.58% and 8.11% | 64% and 56% | 100% | 13.66% and 24.04% | 4.19% and 5.41% | –
Cl.c1ccc2c(c1)CCC[C@H]2Nc1nc2ccccc2[nH]1 | 34.15% and 18.18% | 1.73% and 1.16% | 88.15% and 86.13% | 0% | 1.96% and 2.01% | 65.85% and 81.82% | 100% | 10.12% and 12.72% | 1.96% and 2.01% | 405 and 173

same assay, conditions: human, 24 h, 1 µM, compound concentration 1 uM

SMILES | Population Apoptotic (%) | Population Fragmented Nuclei (%) | Population Healthy Nuclei (%) | Population Hoechst High Intensity Objects (%) | Population Membrane Permeable-Phenotype (%) | Population Mitochondria Different-Phenotype (%) | Population Mitotic Cells (%) | Population Normal (%) | Population Pyknosed Nuclei (%) | Population Tubulin-Different-Phenotype (%)
FC(F)(F)c1ccccc1-c1cc(C(F)(F)F)c2[nH]c(C3=NOC4(CCCCC4)C3)nc2c1 | 53.33% and 54.17% | 0.65% and 0% | 89.61% and 86.59% | 0% | 1.69% and 5.16% | 0.24% and 8.39% | 46.67% and 45.83% | 100% | 9.74% and 13.41% | 1.93% and 0.65%
CCOc1ccccc1C(=O)NCC1(N2CCN(CC)CC2)CCCCC1 | 46.15% and 50% | 1.89% and 5.62% | 87.16% and 80.62% | 0% | 1.21% and 8.53% | 0% and 12.4% | 53.85% and 50% | 100% | 10.95% and 13.75% | 0.48% and 1.55%
Clc1ccccc1C(c1ccccc1)(c1ccccc1)n1cccn1 | 37.5% and 52.38% | 0.42% and 4.86% | 89.47% and 80.56% | 0% | 0.71% and 2.59% | 0% and 6.9% | 62.5% and 47.62% | 100% | 10.11% and 14.58% | 0.71% and 0%
Cl.c1ccc2c(c1)CCC[C@H]2Nc1nc2ccccc2[nH]1 | 36.36% and 51.52% | 1.17% and 2.47% | 92.41% and 83.95% | 0.19% and 0% | 0.42% and 2.94% | 0.21% and 7.35% | 63.64% and 48.48% | 99.81% and 100% | 6.42% and 13.58% | 0.21% and 1.47%

same assay, conditions: human, 24 h, 1 µM, compound concentration 1 uM

SMILES | Total Cell Count
FC(F)(F)c1ccccc1-c1cc(C(F)(F)F)c2[nH]c(C3=NOC4(CCCCC4)C3)nc2c1 | 462 and 179
CCOc1ccccc1C(=O)NCC1(N2CCN(CC)CC2)CCCCC1 | 475 and 160
Cl.c1ccc2c(c1)CCC[C@H]2Nc1nc2ccccc2[nH]1 | 515 and 243

same assay, conditions: human, 24 h, 10 µM, compound concentration 10 uM

SMILES | Population Apoptotic (%) | Population Fragmented Nuclei (%) | Population Healthy Nuclei (%) | Population Hoechst High Intensity Objects (%) | Population Mitotic Cells (%) | Population Normal (%) | Population Pyknosed Nuclei (%) | Population Tubulin-Different-Phenotype (%) | Total Cell Count | Population Membrane Permeable-Phenotype (%)
FC(F)(F)c1ccccc1-c1cc(C(F)(F)F)c2[nH]c(C3=NOC4(CCCCC4)C3)nc2c1 | 41.86% and 43.75% | 2.02% and 5.56% | 76.26% and 70.2% | 0% | 58.14% and 56.25% | 100% | 21.72% and 24.24% | 24.17% and 12.95% | 396 and 198 | –
CCOc1ccccc1C(=O)NCC1(N2CCN(CC)CC2)CCCCC1 | 52.04% and 44.44% | 2.49% and 6.29% | 80.07% and 65.41% | 0% | 47.96% and 55.56% | 100% | 17.44% and 28.3% | 29.33% and 41.35% | – | 8% and 10.58%
Clc1ccccc1C(c1ccccc1)(c1ccccc1)n1cccn1 | 45.33% and 34.38% | 1.25% and 0.79% | 83.12% and 73.81% | 0% | 54.67% and 65.62% | 100% | 15.62% and 25.4% | 2.51% and 2.15% | – | 0.75% and 4.3%
Cl.c1ccc2c(c1)CCC[C@H]2Nc1nc2ccccc2[nH]1 | 40% and 51.85% | 2.23% and 2.74% | 89.41% and 84.93% | 0% | 60% and 48.15% | 100% | 8.36% and 12.33% | 1.87% and 1.08% | 538 and 219 | 1.87% and 2.69%

same assay, conditions: human, 24 h, 10 µM, compound concentration 10 uM

SMILES | Population Mitochondria Different-Phenotype (%)
Cl.c1ccc2c(c1)CCC[C@H]2Nc1nc2ccccc2[nH]1 | 0.42% and 8.06%

same assay, conditions: human, 48 h, 1 µM, compound concentration 1 uM

SMILES | Population Apoptotic (%) | Population Fragmented Nuclei (%) | Population Healthy Nuclei (%) | Population Hoechst High Intensity Objects (%) | Population Membrane Permeable-Phenotype (%) | Population Mitochondria Different-Phenotype (%) | Population Mitotic Cells (%) | Population Normal (%) | Population Pyknosed Nuclei (%) | Population Tubulin-Different-Phenotype (%)
FC(F)(F)c1ccccc1-c1cc(C(F)(F)F)c2[nH]c(C3=NOC4(CCCCC4)C3)nc2c1 | 45.78% and 50% | 2.67% and 2.11% | 87.27% and 85.96% | 0.12% and 0% | 0.69% and 1.63% | 0.28% and 8.16% | 54.22% and 50% | 99.88% and 100% | 10.06% and 11.93% | 1.53% and 0.82%
CCOc1ccccc1C(=O)NCC1(N2CCN(CC)CC2)CCCCC1 | 37.84% and 48.15% | 2.6% and 4.8% | 88.67% and 71.62% | 0% | 1.33% and 6.1% | – | 62.16% and 51.85% | 100% | 8.74% and 23.58% | 0.93% and 3.05%
Clc1ccccc1C(c1ccccc1)(c1ccccc1)n1cccn1 | 43.33% and 70% | 3.58% and 1.82% | 89.7% and 89.09% | 0% | 0.75% and 3.57% | 0.12% and 4.08% | 56.67% and 30% | 100% | 6.72% and 9.09% | 1.25% and 2.04%
Cl.c1ccc2c(c1)CCC[C@H]2Nc1nc2ccccc2[nH]1 | 36.59% and 47.06% | 3.12% and 2.18% | 88.61% and 85.44% | 0% | 0.46% and 2.27% | 0.11% and 6.25% | 63.41% and 52.94% | 100% | 8.27% and 12.38% | 0.57% and 0.85%

same assay, conditions: human, 48 h, 1 µM, compound concentration 1 uM

SMILES | Total Cell Count
FC(F)(F)c1ccccc1-c1cc(C(F)(F)F)c2[nH]c(C3=NOC4(CCCCC4)C3)nc2c1 | 826 and 285
Cl.c1ccc2c(c1)CCC[C@H]2Nc1nc2ccccc2[nH]1 | 992 and 412

same assay, conditions: human, 48 h, 10 µM, compound concentration 10 uM

SMILES | Population Apoptotic (%) | Population Fragmented Nuclei (%) | Population Healthy Nuclei (%) | Population Hoechst High Intensity Objects (%) | Population Mitotic Cells (%) | Population Normal (%) | Population Pyknosed Nuclei (%) | Population Tubulin-Different-Phenotype (%) | Total Cell Count | Population Membrane Permeable-Phenotype (%)
FC(F)(F)c1ccccc1-c1cc(C(F)(F)F)c2[nH]c(C3=NOC4(CCCCC4)C3)nc2c1 | 40.68% and 58.46% | 3.58% and 4.76% | 78.04% and 69.44% | 0% | 59.32% and 41.54% | 100% | 18.38% and 25.79% | 19.56% and 20.57% | 642 and 252 | –
CCOc1ccccc1C(=O)NCC1(N2CCN(CC)CC2)CCCCC1 | 58.2% and 70.77% | 2.88% and 5.66% | 83.08% and 63.68% | 0.11% and 0% | 41.8% and 29.23% | 99.89% and 100% | 14.04% and 30.66% | 15.24% and 28.89% | – | –
Clc1ccccc1C(c1ccccc1)(c1ccccc1)n1cccn1 | 51.65% and 41.67% | 2.12% and 0.6% | 85.85% and 77.71% | 0% | 48.35% and 58.33% | 100% | 12.04% and 21.69% | 3.08% and 5.43% | – | 1.54% and 5.43%
Cl.c1ccc2c(c1)CCC[C@H]2Nc1nc2ccccc2[nH]1 | 41.57% and 48.08% | 2.25% and 2.98% | 88.65% and 82.93% | 0% and 0.27% | 58.43% and 51.92% | 100% and 99.73% | 9.1% and 14.09% | 1.5% and 2.61% | 978 and 370 | 1.5% and 3.92%

same assay, conditions: human, 48 h, 10 µM, compound concentration 10 uM

SMILES | Population Mitochondria Different-Phenotype (%)
Clc1ccccc1C(c1ccccc1)(c1ccccc1)n1cccn1 | 1.08% and 10.08%
Cl.c1ccc2c(c1)CCC[C@H]2Nc1nc2ccccc2[nH]1 | 0% and 3.92%
